Columns and labels:
[1] = biological target: T1, Glutamate carboxypeptidase 2 (Homo sapiens, UniProt Q04609); test: Displacement of [125I]-DCIT from PSMA in human LNCaP cells after 1 hr by gamma counting
LNCaP [2] = test: Biodistribution in LNCAP cells in C.B.-17/Icr […] Jcl mouse xenografted with human LNCAP and PC3 cells after 30 to 60 mins; assay type: ADME, organism-based; settings: in vivo
Intestine = test: Biodistribution in intestine of C.B.-17/Icr […] Jcl mouse xenografted with human LNCAP and PC3 cells after 30 to 60 mins; assay type: ADME, organism-based; settings: in vivo
Liver (Mus musculus) = test: Biodistribution in liver of C.B.-17/Icr […] Jcl mouse xenografted with human LNCAP and PC3 cells after 30 to 60 mins; settings: in vivo
PC-3 = test: Biodistribution in PC3 cells in C.B.-17/Icr +/+ Jcl mouse xenografted with human LNCAP and PC3 cells at 25.9 MBq, iv after 30 mins by SPECT/CT analysis in presence of 2-PMPA; assay type: ADME, organism-based; settings: in vivo, 0.5 h
Procedure, shortened: (§1)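 Anaesthetised (2.5% isoflurane) LNCaP/PC-3 tumour-bearing mice (20–25 g), kept on a heating pad, given ¹²³I tracer (25.9 MBq in 0.10 mL saline) iv by tail vein, with or without 50 mg/kg 2-PMPA. Pinhole SPECT acquired over 30–64 min (159 keV ±10% window, 32 projections × 60 s, 360°), then CT; images reconstructed by 3D OSEM.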

LNCaP [3] = test: Biodistribution in LNCAP cells in C.B.-17/Icr +/+ Jcl mouse xenografted with human LNCAP and PC3 cells at 25.9 MBq, iv after 30 mins by SPECT/CT analysis in presence of 2-PMPA; assay type: ADME, organism-based; settings: in vivo, 0.5 h
Procedure, shortened: as §1

LNCaP [4] = test: Biodistribution in LNCAP cells in C.B.-17/Icr +/+ Jcl mouse xenografted with human LNCAP and PC3 cells at 25.9 MBq, iv after 30 mins by SPECT/CT analysis; assay type: ADME, organism-based; settings: in vivo, 0.5 h
Procedure, shortened: as §1

[5] = biological target: T1, Glutamate carboxypeptidase 2; test: Binding affinity to PSMA in human LNCaP cells after 1 hr by gamma counting; assay type: cell-based
Procedure, shortened: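 LNCaP cells plated at 4 × 10⁵ cells/well and grown 48 h (37 °C/5% CO₂), then washed with RPMI 1640 containing 0.5% BSA. Saturation binding used ¹²⁵I-labelled ligand (specific activity 81.4 kBq/nmol), 1 h at 37 °C; nonspecific binding measured with 100 µM non-radioactive iodinated compound. Cells washed, lysed in 0.2 N NaOH, gamma-counted; Kd from Scatchard plots.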

Kidney [6] = test: Drug excretion in C.B.-17/Icr […] Jcl mouse kidney xenografted with human LNCAP and PC3 cells; assay type: ADME, tissue-based; settings: in vivo
Liver = test: Drug excretion in C.B.-17/Icr […] Jcl mouse liver xenografted with human LNCAP and PC3 cells; assay type: ADME, tissue-based; settings: in vivo
[7] = Distribution coefficient, log D of the compound; assay type: physicochemical; settings: octanol/water
Blood = test: Biodistribution in blood of C.B.-17/Icr […] Jcl mouse xenografted with human LNCAP and PC3 cells after 30 mins; assay type: ADME, organism-based; settings: in vivo, 0.5 h
Kidney [8] = test: Biodistribution in kidney of C.B.-17/Icr […] Jcl mouse xenografted with human LNCAP and PC3 cells after 2 mins to 3 hrs; assay type: ADME, organism-based; settings: in vivo
Procedure, shortened: (§2)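 ¹²⁵I-labelled tracer given iv by tail vein to mice (22–24 g) bearing LNCaP (left shoulder) and PC-3 (right shoulder) xenografts of about 5–10 mm, grown from 1–5 × 10⁶ cells in 1:1 Matrigel. n=4 per time point; decapitated at 2 min, 30 min, 1, 3, 6 h. Tissues weighed and counted; uptake as %ID/g, mean ± SD.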

LNCaP [9] = test: Biodistribution in LNCAP cells in C.B.-17/Icr +/+ Jcl mouse xenografted with human LNCAP and PC3 cells after 2 mins to 3 hrs; assay type: ADME, organism-based; settings: in vivo
Procedure, shortened: as §2

T1 sequence (Q04609 whole entry): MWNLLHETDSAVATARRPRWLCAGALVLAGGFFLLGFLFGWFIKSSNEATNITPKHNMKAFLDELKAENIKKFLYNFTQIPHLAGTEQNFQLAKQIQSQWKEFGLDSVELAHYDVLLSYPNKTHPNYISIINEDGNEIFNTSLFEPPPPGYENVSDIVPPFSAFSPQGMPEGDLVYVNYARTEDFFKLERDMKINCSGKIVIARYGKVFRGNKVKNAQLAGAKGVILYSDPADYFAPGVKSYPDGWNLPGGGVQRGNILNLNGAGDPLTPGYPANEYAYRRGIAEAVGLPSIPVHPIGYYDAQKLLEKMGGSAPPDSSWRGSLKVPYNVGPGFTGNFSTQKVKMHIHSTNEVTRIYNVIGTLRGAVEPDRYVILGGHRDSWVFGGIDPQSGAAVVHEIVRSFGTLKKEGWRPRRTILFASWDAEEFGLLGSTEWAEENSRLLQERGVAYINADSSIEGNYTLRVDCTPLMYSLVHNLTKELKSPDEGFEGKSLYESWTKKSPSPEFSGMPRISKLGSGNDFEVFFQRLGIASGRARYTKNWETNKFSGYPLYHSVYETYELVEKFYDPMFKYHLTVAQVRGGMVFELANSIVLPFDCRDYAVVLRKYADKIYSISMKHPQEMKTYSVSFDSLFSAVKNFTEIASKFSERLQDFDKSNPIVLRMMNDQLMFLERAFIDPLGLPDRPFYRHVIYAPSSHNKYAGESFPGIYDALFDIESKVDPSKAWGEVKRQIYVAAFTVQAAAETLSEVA

SMILES: O=C(O)CC[C@H](NC(=O)N[C@@H](CS)C(=O)O)C(=O)O
- Ki [1]: 376 nM

SMILES: O=C(O)CC[C@H](NC(=O)N[C@@H](CSC1CC(=O)N(CCCCCNC(=O)CNC(=O)c2cccc([125I])c2)C1=O)C(=O)O)C(=O)O (some centres undefined)
- Drug uptake (LNCaP [2]): Active
- Drug uptake (Intestine): Active
- Drug uptake (Liver (Mus musculus)): Active

SMILES: O=C(O)CC[C@H](NC(=O)N[C@@H](CSC1CC(=O)N(CCCC[C@H](NC(=O)CNC(=O)c2cccc([123I])c2)C(=O)O)C1=O)C(=O)O)C(=O)O (some centres undefined)
- Drug uptake (PC-3): Not Active
- Drug uptake (LNCaP [3]): Not Active
- Drug uptake (LNCaP [4]): Active

SMILES: O=C(O)CC[C@H](NC(=O)N[C@@H](CSC1CC(=O)N(CCCC[C@H](NC(=O)c2cccc(I)c2)C(=O)O)C1=O)C(=O)O)C(=O)O (some centres undefined)
- Ki [1]: 2.79 nM

SMILES: CN1C(=O)CC(SC[C@H](NC(=O)N[C@@H](CCC(=O)O)C(=O)O)C(=O)O)C1=O (some centres undefined)
- Ki [1]: 62.1 nM

SMILES: CNCC(=O)N[C@@H](CCCCN1C(=O)CC(SC[C@H](NC(=O)N[C@@H](CCC(=O)O)C(=O)O)C(=O)O)C1=O)C(=O)O (some centres undefined)
- Ki [1]: 94.8 nM

SMILES: O=C(O)CC[C@H](NC(=O)N[C@@H](Cc1ccc(O)c([125I])c1)C(=O)O)C(=O)O
- Kd [5]: 143 nM

SMILES: O=C(O)CC[C@H](NC(=O)N[C@@H](CCCCNCc1ccc([125I])cc1)C(=O)O)C(=O)O
- Drug excretion (Kidney [6]): Active
- Drug excretion (Liver): Not Active
- logD [7]: -2.91
- Drug uptake (Blood): Active
- Drug uptake (Kidney [8]): Active
- Drug uptake (LNCaP [9]): Active
- Kd [5]: 20.4 nM

SMILES: O=C(O)CC[C@H](NC(=O)N[C@@H](CSC1CC(=O)N(CCCC[C@H](NC(=O)CNC(=O)c2cccc(I)c2)C(=O)O)C1=O)C(=O)O)C(=O)O (some centres undefined)
- Ki [1]: 4.97 nM

SMILES: O=C(O)CC[C@H](NC(=O)N[C@@H](CSC1CC(=O)N(CCCC[C@H](NC(=O)CNC(=O)c2ccccc2)C(=O)O)C1=O)C(=O)O)C(=O)O (some centres undefined)
- Ki [1]: 8.06 nM

SMILES: O=C(O)CC[C@H](NC(=O)N[C@@H](CSC1CC(=O)N(CCCCCNC(=O)CNC(=O)c2cccc(I)c2)C1=O)C(=O)O)C(=O)O (some centres undefined)
- Ki [1]: 7.91 nM

SMILES: O=C(O)CC[C@H](NC(=O)N[C@@H](CSC1CC(=O)N(CCCC[C@H](NC(=O)CCNC(=O)c2cccc(I)c2)C(=O)O)C1=O)C(=O)O)C(=O)O (some centres undefined)
- Ki [1]: 6.26 nM

SMILES: O=C(O)CC[C@H](NC(=O)N[C@@H](CSC1CC(=O)N(CCCC[C@H](NC(=O)CCCNC(=O)c2cccc(I)c2)C(=O)O)C1=O)C(=O)O)C(=O)O (some centres undefined)
- Ki [1]: 2.95 nM

SMILES: O=C(O)CC[C@H](NC(=O)N[C@@H](CSC1CC(=O)N(CCCC[C@H](NC(=O)CCCCNC(=O)c2cccc(I)c2)C(=O)O)C1=O)C(=O)O)C(=O)O (some centres undefined)
- Ki [1]: 2.14 nM

Source: ChEMBL document CHEMBL2429791, “Preparation of asymmetric urea derivatives that target prostate-specific membrane antigen for SPECT imaging” (J Med Chem, 2013)
